According to ChEMBL document CHEMBL5143543, “Synthesis and evaluation of enantiomers of hydroxychloroquine against SARS-CoV-2 in vitro” (Bioorg Med Chem, 2022):
Activity calls are given as the source filed them. The rule behind the calls is not given here.

Assays:
[1] = tested on: SARS-CoV-2; assay: Antiviral activity against SARS-CoV-2 infected in Vero E6 cells assessed as virus-induced cytopathic effect at 40 uM measured after 48 hrs by CCK-8 assay; format: functional, organism-based; conditions: Severe acute respiratory syndrome coronavirus 2
[2] = tested on: SARS-CoV-2; assay: Antiviral activity against SARS-CoV-2 infected in Vero E6 cells assessed as viral RNA level measured after 48 hrs by RT-PCR analysis; format: functional, organism-based; conditions: Severe acute respiratory syndrome coronavirus 2, Vero C1008, 48 h
[3] = Toxicity in mouse assessed as death at 230 mg/kg, po measured after 9 days; format: organism-based; conditions: in vivo, 216 h, time 9 day
Summary of the method: (§1)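 Male and female mice (25 g; n = 8 per group; vehicle-control and test groups) were fasted overnight. Compounds were given as sulfate salts in physiological saline, intragastrically at 230 mg/kg twice a day; controls received saline. Survival was followed by day post dosing, in a double-dose acute toxicity assay.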

[4] = Toxicity in mouse assessed as death at 230 mg/kg, po measured after 12 days; format: organism-based; conditions: in vivo, 288 h, time 12 day; summary of the method: as §1
[5] = tested on: SARS-CoV-2; assay: Antiviral activity against SARS-CoV-2 infected in Vero E6 cells assessed as virus-induced cytopathic effect at 5 uM measured after 48 hrs by CCK-8 assay; format: functional, organism-based; conditions: Severe acute respiratory syndrome coronavirus 2
[6] = Toxicity in mouse assessed as death at 230 mg/kg, po measured after 7 days; format: organism-based; conditions: in vivo, 168 h, time 7 day; summary of the method: as §1

| SMILES | Activity [1] | EC50 [2] | Activity [3] | Activity [4] | Activity [5] | Activity [6] |
| --- | --- | --- | --- | --- | --- | --- |
| CCN(CCO)CCC[C@@H](C)Nc1ccnc2cc(Cl)ccc12.O=S(=O)(O)O | Active | 5.38 µM | Toxic |  |  |  |
| CCN(CCO)CCC[C@H](C)Nc1ccnc2cc(Cl)ccc12.O=S(=O)(O)O | Active | 3.05 µM |  | Non-Toxic |  |  |
| CCC(CC)COC(=O)[C@H](C)N[P@](=O)(OC[C@H]1O[C@@](C#N)(c2ccc3c(N)ncnn23)[C@H](O)[C@@H]1O)Oc1ccccc1 |  |  |  |  | Active |  |
| CCN(CCO)CCCC(C)Nc1ccnc2cc(Cl)ccc12.O=S(=O)(O)O (racemic) [HYDROXYCHLOROQUINE SULFATE] | Active | 5.09 µM |  |  |  | Toxic |
